Source: PubChem BioAssay (several laboratories)
This is one part of a sample in which hits are shown more often than they occur.
T cruzi inh: inhibitors of intracellular T. cruzi growth, primary screen, luminescence, NIH3T3 host cells. T. cruzi beta-gal in NIH3T3, 90 h. inhibition, % (no concentration beside the values). hit rate 1.4% among 300,000. AID 1885, 2009;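 active means mean inhibition across valid replicates above about 55%, limit read from the data; inconclusive means mean below that limit but half or more replicates reach it; inactive means mean below it, under half of replicates reach it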;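 further: signal also drops with host cell toxicity which is not excluded here; 0% = plate median of DMSO wells and 100% = zero luminescence signal; higher percent means less beta-gal luminescence so fewer parasites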
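Test system: β-gal T. cruzi (Tulahuen C4) inside NIH/3T3 cells / Quantity: 5,000 cells/well / Measured by: luminescence from GalScreen with 0.05% NP40, read after 60 min / Medium: DMEM plus 2% FBS / Measure: parasite load inhibition, % / Reagent: Tulahuen C4 trypomastigotes, 5000/well / Schedule: co-culture of at least 90 h after 3 h attachment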
NALP1 yeast inh: NALP1 inflammasome inhibitors in reconstituted yeast, colorimetric, S. cerevisiae, triplicate retest | S. cerevisiae NALP1/ASC/caspase-1 growth, X-gal OD620, 72 h | inhibition, % at 10 µM | hit rate 0.61% among 280,000; in the data active means inhibition mostly above about 24%, no sharp cut-off; inactive means mostly below about 32%
Calb FLC: C. albicans growth inhibition with fluconazole, primary screen, CaCi-2 strain, Alamar Blue fluorescence | C. albicans CaCi-2 + fluconazole, 48 h | growth inhibition, % (no concentration beside the values) | hit rate 0.57% among 300,000;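 active means growth inhibition above about 58% in most replicates, limit read from the data, passing the limit was not always enough; inconclusive means exactly half the replicates above a set limit; inactive means most replicates below a set limit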;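 further: all wells also contain fluconazole at 8 µg/ml as a sub-toxic cotreatment; 0% = median of DMSO wells and 100% = median of geldanamycin control wells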
L major viab: Leishmania major promastigote growth inhibition, primary screen. Leishmania major promastigotes, resazurin fluorescence viability. inhibition, % at 10 µM. hit rate 9% among 200,000. AID 1063, 2008; in the data active means inhibition above about 50%;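 further: promastigotes grown with compound for 44 hours at 28 °C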
PolyA inh: polyadenylation inhibitors in yeast reporter cells, primary screen, luminescence, S. cerevisiae | S. cerevisiae SKY197-pL101 polyadenylation reporter, beta-gal luminescence; efflux-impaired pdr1/pdr3 knockout yeast; score 100 = 6 SD above DMSO | activity score, % at 12 µM | hit rate 0.02% among 300,000 | AID 1875, 2009;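 active means lowest replicate activity score at least 50, where 100 means six control SD above control mean; inconclusive means lowest score under 50 but half or more replicates reach 50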;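 further: yeast exposed to compound for 9 h at 30 °C; higher score means more reporter readthrough which indicates perturbed polyadenylation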
NALP3 yeast inh: NALP3 inflammasome inhibitors in reconstituted yeast, primary screen, luminescence, uHTS; Yeast reconstituted NLRP3/ASC/caspase-1, beta-gal luminescence, 24 h; inhibition, % at 10 µM; hit rate 0.39% among 330,000;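 active means inhibition of 50% or more; inactive means inhibition below 50%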;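 further: plate controls were induced DMSO wells for no effect and uninduced yeast grown without galactose for full effect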
An asterisk follows results filed as active; ? = inconclusive; / = no result shown.

SMILES | T cruzi inh | NALP1 yeast inh | Calb FLC | L major viab | PolyA inh | NALP3 yeast inh
CC1=CC(=NOC(=O)/C=C/c2ccccc2)C=C(C)C1=O | -17 | -15 | 7 | 101* | 20 | -10
S=C(NCCCN1CCOCC1)Nc1ccc(Nc2ccccc2)cc1 | 11 | 17 | -10 | 2 | -3 | 13
Clc1ccc(/C=N/c2c(-c3ccc(Cl)cc3)nc3n2CCS3)cc1 | 8 | -6 | -4 | 43 | 9 | 4
N=C1C(c2nc3ccccc3s2)=C(O)CN1C1CCCCC1 | 12 | -2 | 5 | -3 | -9 | 2
O=[N+]([O-])c1ccc(/C=N/Nc2nc(N3CCCCC3)nc(N3CCCCC3)n2)o1 | 63* | -7 | ? | 100* | -30 | 19
CC(=O)c1ccc(N=C2SCCCN2C(=O)C2CCCC2)cc1 | 4 | 5 | 0 | 64* | -11 | 41
Cc1cc(=O)oc2cc(OC(=O)CCCCCN3C(=O)c4ccccc4C3=O)ccc12 | -2 | 14 | 8 | -1 | 8 | -2
CCC(C)c1ccc(S(=O)(=O)N2CCN3CCCC3C2)cc1 (configuration not stated) | 12 | 16 | -14 | / | -9 | 20
Cc1c(C(=O)Nc2c(C)n(C)n(-c3ccccc3)c2=O)oc2ccc(Cl)cc12 | -6 | 3 | 18 | / | -12 | 19
COc1ccc(OC)c(C2CC(c3ccccc3)=NN2C(=S)Nc2ccccc2)c1 (configuration not stated) | 3 | -4 | 3 | / | -14 | 18
O=C(NC1CC1)c1ccc(CSCc2ccccc2Cl)o1 | -9 | 32 | -2 | / | -12 | 23
CCOC(=O)c1c(C)n(-c2ccc(C)cc2)c2ccc(OCC(O)CN3CCN(C)CC3)cc12 (configuration not stated) | / | 14 | / | 100* | / | /
COC(=O)Nc1ccc(S(=O)(=O)N2CCC(C(=O)N3CCCC(C)C3)CC2)cc1 (configuration not stated) | -8 | 38* | -10 | -3 | -10 | 7
COc1cccc(/C=N/NC(=O)c2ccccc2N(Cc2ccccc2)S(=O)(=O)c2ccccc2)c1OC | 14 | 5 | -3 | 91* | 7 | 22
O=C1CN(c2nc(-c3cccnc3)nc3scc(-c4ccccc4)c23)CCN1 | 63* | 0 | 28 | 27 | -13 | 2
C(=N\Nc1nc2ccccc2[nH]1)/C1CCCCC1 | 17 | 9 | -17 | 68* | -4 | -10
CN(C)C(C(=O)NC1CCCCC1)c1ccc(Cl)cc1 (configuration not stated) | -2 | -2 | -5 | 5 | -11 | 4
CCn1c(SCc2nc(-c3ccc(OC)c(OC)c3)no2)nnc1-c1cccs1 | 3 | / | 4 | 21 | -12 | 4
Cc1nc2c(-c3ccc(F)cc3)cnn2c2c1CCC2 | -25 | 32 | -8 | 1 | -7 | -1
Cc1nc(S/C(C(=O)O)=C2/C(=O)Nc3ccccc32)n[nH]1 | -2 | / | 9 | / | 13 | 23
CC(Oc1ccc2ccc(=O)oc2c1)C(=O)c1ccccc1 (configuration not stated) | -2 | 34 | 2 | 69* | -8 | 12
COc1ccc(-c2cc(C#N)nc(N3CCNCC3)n2)cc1 | 57* | -11 | -27 | 100* | -4 | 19
Fc1cccc(/C=N/Nc2ccc3ccccc3n2)c1 | 30 | 15 | -32 | 52* | -16 | 20
Oc1ccc(N=Nc2ccc3c(c2)OCCO3)c2ncccc12 | 68* | 5 | 89* | / | 18 | 25
CCOC(=O)CSc1nc2sc(C)c(C)c2c(=O)[nH]1 | 1 | 17 | -2 | -1 | -20 | -6
SMILES | T cruzi inh | NALP1 yeast inh | Calb FLC | L major viab | PolyA inh | NALP3 yeast inh
S=C1NC2=C(CCC/C2=C\c2ccc(Cl)cc2)C(c2ccc(Cl)cc2)N1 (configuration not stated) | -5 | 40* | 29 | / | 12 | 12
CC(C)=CCC/C(C)=C/CC(C)(C)CNCCN1CCNCC1 | ? | 2 | -23 | 100* | -40 | 32
C#Cc1ccc2c(c1)COc1c3ccccc3nn1-2 | 0 | / | 8 | / | ? | 40
C=CCc1ccc(OCCCCOc2ccc(C(=O)O)cc2)c(OC)c1 | 6 | 1 | -3 | -9 | 7 | 37
OC1(c2cccc(C(F)(F)F)c2)CCNCC1 | -4 | 2 | 1 | 60* | ? | 18
O=C(CSCc1ccccc1)Nc1ccc(S(=O)(=O)N2CCOCC2)cc1 | 5 | -3 | 2 | 0 | 5 | -9
Cc1ccc(NC(=S)NC2CCN(Cc3ccccc3)CC2)cc1 | 19 | 34 | 3 | 100* | -19 | 22
Nc1nccc(-c2ccc(-n3cnc4ccccc43)cc2)n1 | -14 | 34 | 2 | 7 | 3 | 26
N#CCCn1cc(C(=O)O)c(-c2cccs2)n1 | -2 | -21 | -12 | -2 | 9 | 18
COc1cccc2cc(C(=O)NCc3ccc(Cl)cc3)c(=N)oc12 | -14 | 25 | -5 | / | -12 | 0
S=c1[nH]nc(COc2ccccc2)n1/N=C/c1c(Cl)cccc1Cl | -2 | -1 | -8 | / | -5 | 12
CCN(CC)S(=O)(=O)c1cccc(C(=O)/C=C2/N(C)c3ccccc3C2(C)C)c1 | 57* | / | 6 | 25 | -14 | 0
COc1ccc(Sc2nnc(Cc3ccccc3)c3ccccc23)cc1 | 46 | -6 | 10 | 85* | -30 | 9
Cc1onc(-c2ccccc2Cl)c1C(=O)N1CCN(c2ncccn2)CC1 | -3 | 4 | 16 | -7 | 4 | 17
C(#Cc1ccc(C#CCN2CCCC2)cc1)CN1CCCC1 | 23 | 46 | -3 | 92* | -7 | 17
Cc1ccccc1Nc1nc(N)nc(CSCC(=O)Nc2cccc(Br)c2)n1 | -1 | 11 | 12 | 81* | 13 | -4
O=C(NC(Cc1ccccc1)C(=O)O)/C(=C\c1ccc(Cl)cc1)NC(=O)c1ccco1 (configuration not stated) | 8 | 20 | 0 | / | -1 | 8
C[N+]1=C(/C=C/Nc2ccccc2Cl)C(C)(C)c2ccccc21 | 37 | 25 | -5 | 98* | -2 | 6
